According to PMC8485890 (Hepatology Communications, 2021):

Key:
[1] = cited from earlier work
bacterial DNA = bacterial DNA present in skin injury; cited from earlier work
C57BL/6J mice = test: Survival of mice after APAP overdose; format: in vivo, mouse (C57BL/6J); settings: APAP 600 mg/kg oral gavage, within 24 hours
In short: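 Fasted C57BL/6J mice were dosed by oral gavage with APAP dissolved in warm saline, at several doses including 600 mg/kg, and survival was tracked (n ≥ 9 per group). In the 24-h treatment arm, peptide was given intravenously at 100 µg/dose, 6, 12 and 18 h after APAP.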

[2] = tested on: liver of APAP-treated mice; test: Serum ALT; format: in vivo, mouse; settings: APAP 600 mg/kg oral gavage; 6 to 36 hours after overdose
In short: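 Fasted mice received APAP 600 mg/kg, dissolved in warm saline, by oral gavage. Hepatocyte necrosis was followed over time by serum ALT, and liver sections were examined by H&E histopathology. Groups had at least five mice, and each experiment was done at least twice. Data are mean ± SEM, analysed by t test or one-way ANOVA.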

liver = test: Histopathology of liver sections; format: in vivo, mouse; settings: APAP 600 mg/kg, H&E-stained liver sections, up to 24 hours
In short: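 APAP (600 mg/kg) was given in warm saline by oral gavage to fasted mice. Livers were taken at times up to 24 h. Necrotic areas were scored on sections stained with hematoxylin and eosin. Groups had at least five mice, and experiments were repeated at least twice. Data are mean ± SEM.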

[3] = tested on: pro-inflammatory mediators in liver and serum; test: Cytokine/chemokine ELISA in liver lysates and serum of APAP-treated mice; format: in vivo, mouse; settings: APAP 600 mg/kg, as early as 6 hours
In short: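 Fasted mice received APAP (600 mg/kg) dissolved in warm saline by oral gavage; controls received vehicle. TNF-α, CXCL1, CXCL2 and CXCL6 were measured by ELISA in liver lysates and serum over a time course after overdose. Groups had at least five mice, and experiments were run at least twice. Data are mean ± SEM, compared by one-way ANOVA.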

neutrophils in the liver = test: Neutrophil recruitment to the liver; format: in vivo, mouse (LysM-eGFP); settings: APAP-treated LysM-eGFP mice, time course
In short: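 LysM-eGFP mice were fasted and given oral APAP in warm saline. Neutrophils were counted in the liver by their GFP signal using confocal intravital microscopy over the injury time course. Extracellular DNA was visualised with i.v. Sytox green (2 µL of 5 mM). Groups had at least five mice, with experiments repeated at least twice. Data are mean ± SEM.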

[4] = tested on: myeloperoxidase (MPO) activity in liver; test: MPO activity in liver lysates; format: in vivo, mouse; settings: APAP-treated C57BL/6J mice
In short: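 MPO activity was measured in liver lysates as an estimate of neutrophil infiltration. C57BL/6J mice were fasted, then dosed with APAP in warm saline by oral gavage. Treatment arms received 100 µg peptide i.v. at 6, 12 and 18 h after overdose. Groups had at least five mice, and each experiment was run at least twice. Data are mean ± SEM, compared by t test or one-way ANOVA.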

[5] = tested on: extracellular DNA and MIG30 staining in the liver; test: Enzymatic removal of DNA and MIG30 staining from the injured liver; format: in vivo, mouse; settings: APAP-treated mice, MIG30-TAMRA 20 µg; hyaluronidase 1,000 U or heparinase III 100 µg i.v.; up to 10 minutes
In short: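 Fasted mice received APAP (dissolved in warm saline) by oral gavage. They then received i.v. Sytox green and 20 µg TAMRA-labelled peptide. Next they were given i.v. hyaluronidase (1,000 U) or heparinase III (100 µg); DNase 1 (1,000 U) was given similarly. Mean fluorescence intensity of DNA and peptide in liver was followed by confocal intravital microscopy for up to 10 minutes.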

[6] = tested on: APAP-induced liver injury; settings: reducing agent; cited from earlier work

KKVLKVRKAQRSRQKKTT [control peptide]
GAG binding [1]: poor GAG affinity

CXCL10: chemokine CXCL10
binding to bacterial DNA (bacterial DNA): bind to bacterial DNA

CC(=O)Nc1ccc(O)cc1 [APAP, Acetaminophen]
mortality (C57BL/6J mice): 40% | liver damage (serum ALT levels) [2]: significant liver damage as early as 6 hours after APAP intoxication and up to 36 hours after the overdose | hepatic necrosis (histopathology) (liver): extensive hepatic necrosis | CXCL1 produced in the liver [3]: significant amounts | CXCL2 produced in the liver [3]: significant amounts | CXCL6 produced in the liver [3]: significant amounts | TNF-α produced in the liver [3]: significant amounts | neutrophil infiltration in the liver (neutrophils in the liver): profound neutrophil infiltration was observed between 12 and 36 hours after injury, which was maximal at the 24‐hour timepoint | neutrophils in liver by MPO assay [4]: presence of neutrophils predominantly 24 hours after APAP treatment

hyaluronidase
removal of MIG30 staining from liver by glycosidase [5]: Neither the DNA nor the MIG30 staining were significantly removed

CC(=O)N[C@@H](CS)C(=O)O [N‐acetylcysteine]
effect on APAP-induced liver injury and inflammation [6]: effective only if given soon after the APAP challenge or as a pretreatment

CXCL11: chemokine CXCL11
binding to bacterial DNA (bacterial DNA): bind to bacterial DNA

B1: heparinase: Heparinase III produced and provided by A. Kungl (protein, UniProt Q59289 25-659, looked up)
Heparin-sulfate lyase: QSSSITRKDFDHINLEYSGLEKVNKAVAAGNYDDAAKALLAYYREKSKAREPDFSNAEKPADIRQPIDKVTREMADKALVHQFQPHKGYGYFDYGKDINWQMWPVKDNEVRWQLHRVKWWQAMALVYHATGDEKYAREWVYQYSDWARKNPLGLSQDNDKFVWRPLEVSDRVQSLPPTFSLFVNSPAFTPAFLMEFLNSYHQQADYLSTHYAEQGNHRLFEAQRNLFAGVSFPEFKDSPRWRQTGISVLNTEIKKQVYADGMQFELSPIYHVAAIDIFLKAYGSAKRVNLEKEFPQSYVQTVENMIMALISISLPDYNTPMFGDSWITDKNFRMAQFASWARVFPANQAIKYFATDGKQGKAPNFLSKALSNAGFYTFRSGWDKNATVMVLKASPPGEFHAQPDNGTFELFIKGRNFTPDAGVFVYSGDEAIMKLRNWYRQTRIHSTLTLDNQNMVITKARQNKWETGNNLDVLTYTNPSYPNLDHQRSVLFINKKYFLVIDRAIGEATGNLGVHWQLKEDSNPVFDKTKNRVYTTYRDGNNLMIQSLNADRTSLNEEEGKVSYVYNKELKRPAFVFEKPKKNAGTQNFVSIVYPYDGQKAPEISIRENKGNDFEKGKLNLTLTINGKQQLVLVP
removal of MIG30 staining from liver by glycosidase [5]: Neither the DNA nor the MIG30 staining were significantly removed

B2: CXCL9: full-length chemokine CXCL9 (protein, UniProt Q07325 1-125, looked up)
chain: MKKSGVLFLLGIILLVLIGVQGTPVVRKGRCSCISTNQGTIHLQSLKDLKQFAPSPSCEKIEIIATLKNGVQTCLNPDSADVKELIKKWEKQVSQKKKQKNGKKHQKKKVLKVRKSQRSRQKKTT
modifications: full-length
binding to bacterial DNA (bacterial DNA): bind to bacterial DNA
